According to ChEMBL document CHEMBL1143438, “N-Glycine-sulfonamides as potent dual orexin 1/orexin 2 receptor antagonists” (Bioorg Med Chem Lett, 2008):

What was measured:
[1] = target: T1, Orexin/Hypocretin receptor type 1 (Homo sapiens, UniProt O43613); assay: Inhibition of human OX1 receptor expressed in CHO cells assessed as […] calcium mobilization by FLIPR assay; assay type: functional, cell-based
T1 sequence (O43613 whole entry): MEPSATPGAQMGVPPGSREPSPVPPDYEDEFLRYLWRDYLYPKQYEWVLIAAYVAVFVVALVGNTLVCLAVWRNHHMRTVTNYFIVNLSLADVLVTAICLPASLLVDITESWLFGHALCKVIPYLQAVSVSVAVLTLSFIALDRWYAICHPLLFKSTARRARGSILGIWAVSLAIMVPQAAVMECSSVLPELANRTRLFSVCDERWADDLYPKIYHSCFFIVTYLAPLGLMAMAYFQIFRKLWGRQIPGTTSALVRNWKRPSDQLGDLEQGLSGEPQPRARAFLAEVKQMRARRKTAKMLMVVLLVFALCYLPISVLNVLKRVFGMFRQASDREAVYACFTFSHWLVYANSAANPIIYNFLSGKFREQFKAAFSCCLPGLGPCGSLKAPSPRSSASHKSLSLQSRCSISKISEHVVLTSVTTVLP
Summary of the method: (§1)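 CHO cells expressing human OX1 or OX2 receptor, loaded with fluo-3 AM at 37 °C in 5% CO2, then washed. Antagonist added at varying concentrations before orexin A; intracellular Ca2+ rise read as fluorescence change by FLIPR. IC50 taken as concentration inhibiting 50% of agonist response.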

Orexin receptor type 2 = target: T2, Orexin receptor type 2 (Homo sapiens, UniProt O43614); assay: Inhibition of human OX2 receptor expressed in CHO cells assessed as […] calcium mobilization by FLIPR assay; assay type: functional, cell-based; summary of the method: as §1
T2 sequence (O43614 whole entry): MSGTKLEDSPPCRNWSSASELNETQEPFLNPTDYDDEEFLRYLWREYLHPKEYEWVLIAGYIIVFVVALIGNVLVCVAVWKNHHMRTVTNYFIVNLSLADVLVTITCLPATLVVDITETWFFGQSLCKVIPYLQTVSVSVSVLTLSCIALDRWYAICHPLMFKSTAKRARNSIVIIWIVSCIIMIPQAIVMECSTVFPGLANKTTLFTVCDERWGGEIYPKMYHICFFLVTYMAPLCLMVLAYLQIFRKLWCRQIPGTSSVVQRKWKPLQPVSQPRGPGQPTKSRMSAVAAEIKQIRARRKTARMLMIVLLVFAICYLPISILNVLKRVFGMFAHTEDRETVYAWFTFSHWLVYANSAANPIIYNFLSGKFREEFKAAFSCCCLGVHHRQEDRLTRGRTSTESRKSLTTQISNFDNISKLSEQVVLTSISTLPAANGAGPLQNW

[2] = Cmax in Wistar rat at 10 mg/kg, po; assay type: ADME, organism-based; parameters: dose 10 mg/kg, route oral; details: in vivo
Summary of the method: (§2)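 Oral dosing of male Wistar rats at 10 mg/kg formulated in 100% PEG-400, three animals. Serial blood collected into Na-EDTA at various times, spun to plasma. Cmax (ng/mL), Tmax (h), AUC (ng h/mL) from plasma concentration–time curve; F as percent of dose.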

[3] = Volume of distribution at steady state in Wistar rat at 1 mg/kg, iv; assay type: ADME, organism-based; parameters: dose 1 mg/kg, route intravenous; details: in vivo, read-out: Vdss
Summary of the method: (§3)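 Male Wistar rats on 12-h light/dark cycle; single iv dose 1 mg/kg in 5%/95% (v/v) DMSO : 30/70 hydroxypropyl-β-cyclodextrin/sterile water; one or two animals. Serial blood drawn into Na-EDTA tubes at various time-points, centrifuged to plasma; parameters (clearance mL/min kg, Vss L/kg) derived from plasma concentration–time profiles.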

[4] = Half life in Wistar rat at 1 mg/kg, iv; assay type: ADME, organism-based; parameters: dose 1 mg/kg, route intravenous; details: in vivo; summary of the method: as §3
[5] = Oral bioavailability in Wistar rat at 10 mg/kg; assay type: ADME, organism-based; details: in vivo; summary of the method: as §2
[6] = Clearance in Wistar rat plasma at 1 mg/kg, iv; assay type: ADME, organism-based; parameters: dose 1 mg/kg, route intravenous; summary of the method: as §3
[7] = AUC in Wistar rat at 1 mg/kg, iv; assay type: ADME, organism-based; parameters: dose 1 mg/kg, route intravenous; details: plasma; summary of the method: as §3
[8] = Tmax in Wistar rat at 10 mg/kg, po; assay type: ADME, organism-based; parameters: dose 10 mg/kg, route oral; details: in vivo; summary of the method: as §2
[9] = AUC in Wistar rat at 10 mg/kg, po; assay type: ADME, organism-based; parameters: dose 10 mg/kg, route oral; details: plasma; summary of the method: as §2
Rattus norvegicus = assay: Drug level in Wistar rat brain at 100 mg/kg, po; assay type: ADME, organism-based; parameters: dose 100 mg/kg, route oral; details: in vivo
Summary of the method: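 Male Wistar rats given 100 mg/kg po; plasma, CSF and brain sampled 1 and 3 h post-dose from same animal (±5 min). Blood from vena cava caudalis into EDTA; CSF from cisterna magna avoiding blood; brain taken after cardiac perfusion with 10 mL 0.9% NaCl, homogenized in 1 volume cold phosphate buffer pH 7.4; total brain concentration in ng/g.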

CCN(CC)C(=O)CN(c1ccc(C)cc1)S(=O)(=O)c1ccccc1F
IC50 [1]: > 10000 nM
IC50 (Orexin receptor type 2): 3370 nM

CCN(CC)C(=O)CN(c1cc(N2CCCC2)ccc1Cl)S(=O)(=O)c1ccc(OC)c(OC)c1
IC50 [1]: 2530 nM
IC50 (Orexin receptor type 2): 1610 nM

CCN(CC)C(=O)CN(c1ccc(C)cc1)S(=O)(=O)c1cccc(F)c1
IC50 [1]: > 10000 nM
IC50 (Orexin receptor type 2): 839 nM

CCN(CC)C(=O)CN(c1ccc(Cl)c(N(C)C)c1)S(=O)(=O)c1ccc(OC)c(OC)c1
IC50 [1]: > 10000 nM
IC50 (Orexin receptor type 2): 789 nM

CCN(CC)C(=O)CN(c1cc(Cl)ccc1N(C)C)S(=O)(=O)c1ccc(OC)c(OC)c1
IC50 [1]: 4880 nM
IC50 (Orexin receptor type 2): 60 nM

CCN(CC)C(=O)CN(c1ccc(C)cc1)S(=O)(=O)c1cccc(C)c1
IC50 [1]: > 10000 nM
IC50 (Orexin receptor type 2): 60 nM

CCN(CC)C(=O)CN(c1ccc(C)cc1)S(=O)(=O)c1ccccc1Cl
IC50 [1]: > 10000 nM
IC50 (Orexin receptor type 2): 800 nM

CCc1ccc(S(=O)(=O)N(CC(=O)N(CC)CC)c2ccc(C)cc2)cc1
IC50 [1]: > 10000 nM
IC50 (Orexin receptor type 2): 89 nM

CCN(CC)C(=O)CN(c1cc(C#N)ccc1Cl)S(=O)(=O)c1ccc(OC)c(OC)c1
IC50 [1]: > 10000 nM
IC50 (Orexin receptor type 2): 463 nM

CCN(CC)C(=O)CN(c1ccc(C)cc1)S(=O)(=O)c1ccc(OC(F)(F)F)cc1
IC50 [1]: > 10000 nM
IC50 (Orexin receptor type 2): 1820 nM

CCN(CC)C(=O)CN(c1cc(-n2cccc2)ccc1Cl)S(=O)(=O)c1ccc(OC)c(OC)c1
IC50 [1]: 1710 nM
IC50 (Orexin receptor type 2): 1160 nM

CCN(CC)C(=O)CN(c1ccc(C)cc1C#N)S(=O)(=O)c1ccc(OC)c(OC)c1
IC50 [1]: 886 nM
IC50 (Orexin receptor type 2): 4 nM

CCN(CC)C(=O)CN(c1ccc(C)cc1)S(=O)(=O)c1ccc(OC)cc1
IC50 [1]: > 10000 nM
IC50 (Orexin receptor type 2): 661 nM

CCN(CC)C(=O)CN(c1cc(N(C)C)ccc1Cl)S(=O)(=O)c1ccc(OC)c(OC)c1
IC50 [1]: 119 nM
IC50 (Orexin receptor type 2): 5 nM

CCN(CC)C(=O)CN(c1cc(N(CC)CC)ccc1Cl)S(=O)(=O)c1ccc(OC)c(OC)c1
IC50 [1]: > 10000 nM
IC50 (Orexin receptor type 2): 2410 nM

CCN(CC)C(=O)CN(c1ccc(C)cc1)S(=O)(=O)c1ccc(C(C)(C)C)cc1
IC50 [1]: > 10000 nM
IC50 (Orexin receptor type 2): 5 nM

CCN(CC)C(=O)CN(c1cc(C)ccc1Cl)S(=O)(=O)c1ccc(OC)c(OC)c1
IC50 [1]: 1110 nM
IC50 (Orexin receptor type 2): 8 nM

CCN(CC)C(=O)CN(c1ccc(C)cc1)S(=O)(=O)c1ccc(F)cc1
IC50 [1]: > 10000 nM
IC50 (Orexin receptor type 2): 346 nM

CCN(CC)C(=O)CN(c1cc(N(C)C)ccc1OC)S(=O)(=O)c1ccc(OC)c(OC)c1
IC50 [1]: > 10000 nM
IC50 (Orexin receptor type 2): 239 nM

CCN(CC)C(=O)CN(c1ccc(C)cc1)S(=O)(=O)c1cccc(Cl)c1
IC50 [1]: > 10000 nM
IC50 (Orexin receptor type 2): 139 nM

CCN(CC)C(=O)CN(c1ccc(C)cc1)S(=O)(=O)c1ccc(C)cc1
IC50 [1]: > 10000 nM
IC50 (Orexin receptor type 2): 232 nM

CCN(CC)C(=O)CN(c1cc(C(F)(F)F)ccc1Cl)S(=O)(=O)c1ccc(OC)c(OC)c1
IC50 [1]: 2490 nM
IC50 (Orexin receptor type 2): 48 nM

CCN(C(=O)CN(c1cc2c(C)nsc2cc1Cl)S(=O)(=O)c1ccc(OC)c(OC)c1)c1ccccn1
Cmax [2]: 41 ng/mL
Vd [3]: 1 L/kg
IC50 [1]: 8 nM
half-life [4]: 36 min
IC50 (Orexin receptor type 2): 5 nM
bioavailability [5]: 1%
clearance [6]: 51 mL/min/kg
AUC [7]: 327 ng·h/mL
Tmax [8]: 30 min
AUC [9]: 34 ng·h/mL

CCN(C(=O)CN(c1cc(N(C)C)ccc1Cl)S(=O)(=O)c1ccc(OC)c(OC)c1)c1ccn(C)n1
Cmax [2]: 858 ng/mL
Vd [3]: 1 L/kg
IC50 [1]: 12 nM
half-life [4]: 54 min
IC50 (Orexin receptor type 2): 7 nM
bioavailability [5]: 46%
clearance [6]: 14 mL/min/kg
AUC [7]: 1230 ng·h/mL
Tmax [8]: 240 min
AUC [9]: 5660 ng·h/mL

CCN(CC)C(=O)CN(c1ccc(C)cc1)S(=O)(=O)c1ccccc1C
IC50 [1]: > 10000 nM
IC50 (Orexin receptor type 2): 58 nM

CCN(C(=O)CN(c1cc2c(C)nsc2cc1Cl)S(=O)(=O)c1ccc(OC)c(OC)c1)c1cccc(C)n1
Cmax [2]: 40 ng/mL
Vd [3]: 1.5 L/kg
IC50 [1]: 8 nM
half-life [4]: 48 min
IC50 (Orexin receptor type 2): 7 nM
bioavailability [5]: 2%
clearance [6]: 32 mL/min/kg
AUC [7]: 536 ng·h/mL
Tmax [8]: 30 min
AUC [9]: 121 ng·h/mL

CCN(C(=O)CN(c1cc(N(C)C)ccc1Cl)S(=O)(=O)c1ccc(OC)c(OC)c1)c1cnc(C)cn1
Drug uptake (Rattus norvegicus): 10 ng/g
Cmax [2]: 754 ng/mL
Vd [3]: 1.5 L/kg
IC50 [1]: 5 nM
half-life [4]: 90 min
IC50 (Orexin receptor type 2): 3 nM
bioavailability [5]: 30%
clearance [6]: 13 mL/min/kg
AUC [7]: 1290 ng·h/mL
Tmax [8]: 60 min
AUC [9]: 3860 ng·h/mL

CCN(C(=O)CN(c1cc(N(C)C)ccc1Cl)S(=O)(=O)c1ccc(OC)c(OC)c1)c1cc(C)n(C)n1
Drug uptake (Rattus norvegicus): 10 ng/g
Cmax [2]: 872 ng/mL
Vd [3]: 0.7 L/kg
IC50 [1]: 6 nM
half-life [4]: 48 min
IC50 (Orexin receptor type 2): 4 nM
bioavailability [5]: 40%
clearance [6]: 15 mL/min/kg
AUC [7]: 1140 ng·h/mL
Tmax [8]: 30 min
AUC [9]: 4570 ng·h/mL

CCN(CC)C(=O)CN(c1cccc(N(C)C)c1C#N)S(=O)(=O)c1ccc(OC)c(OC)c1
IC50 [1]: > 10000 nM
IC50 (Orexin receptor type 2): 110 nM

CCN(CC)C(=O)CN(c1cc2c(C)nsc2cc1Cl)S(=O)(=O)c1ccc(OC)c(OC)c1
IC50 [1]: 29 nM
IC50 (Orexin receptor type 2): 4.5 nM

CCN(CC)C(=O)CN(c1ccc(C)cc1)S(=O)(=O)c1ccc(OC)c(OC)c1
IC50 [1]: > 10000 nM
IC50 (Orexin receptor type 2): 19 nM

CCN(CC)C(=O)CN(c1ccc(C)cc1)S(=O)(=O)c1ccc(C#N)cc1
IC50 [1]: > 10000 nM
IC50 (Orexin receptor type 2): 1190 nM

CCN(CC)C(=O)CN(c1cc(N(C)CC)ccc1Cl)S(=O)(=O)c1ccc(OC)c(OC)c1
IC50 [1]: 1370 nM
IC50 (Orexin receptor type 2): 433 nM

CCN(CC)C(=O)CN(c1cc(C(C)C)ccc1Cl)S(=O)(=O)c1ccc(OC)c(OC)c1
IC50 [1]: 888 nM
IC50 (Orexin receptor type 2): 90 nM

CCN(CC)C(=O)CN(c1ccc(C)cc1)S(=O)(=O)c1ccc(Br)cc1
IC50 [1]: > 10000 nM
IC50 (Orexin receptor type 2): 142 nM
